Test results reported in ChEMBL document CHEMBL3627647, “Antibacterial properties of 3-(phenylsulfonyl)-2-pyrazinecarbonitrile” (Bioorg Med Chem Lett, 2015).
Values after ≈ are worked out from the molar mass of the structure shown. Active and inactive are the calls of the source. The calls are words filed in the database; no cut-off is given here. Peptide text beside a SMILES is read from it. * marks the point of attachment. βNA = c1ccc2cc(N*)ccc2c1

Legend:
Klebsiella pneumoniae [1] = experiment: Antibacterial activity against Klebsiella pneumoniae ATCC 77326 after overnight incubation by broth microdilution method; assay type: functional
Enterobacter sp. [2] = experiment: Antibacterial activity against Enterobacter sp. KCTC 2625 after overnight incubation by broth microdilution method; assay type: functional
Acinetobacter baumannii [3] = experiment: Antibacterial activity against Acinetobacter baumannii ATCC 17978 after overnight incubation by broth microdilution method; assay type: functional
Pseudomonas aeruginosa [4] = experiment: Antibacterial activity against Pseudomonas aeruginosa PA14 after overnight incubation by broth microdilution method; assay type: functional
Staphylococcus aureus [5] = experiment: Antibacterial activity against methicillin-resistant Staphylococcus aureus MW2 after overnight incubation by broth microdilution method; assay type: functional
Outline: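 Broth microdilution MIC against MRSA MW2 in Müller-Hinton broth.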

Enterococcus faecium = experiment: Antibacterial activity against Enterococcus faecium E007 after overnight incubation by broth microdilution method; assay type: functional
Staphylococcus aureus [6] = experiment: (§1) Antibacterial activity against methicillin-resistant Staphylococcus aureus MW2 infected in young adult stage of Caenorhabditis elegans glp-4(bn2);sek-1 (km4) assessed as prolongation of survival at 0.78 to 25 ug/ml after 5 days by Sytox Orange staining-based bright field microscopic analysis relative to control; assay type: functional
Outline: (§2)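 Young adult C. elegans glp-4(bn2);sek-1(km4) co-inoculated in 384-well plates with MRSA MW2 and 2-fold serial dilutions (0.78–100 µg/mL). DMSO ≤1%; 1% DMSO was the negative control and vancomycin the positive control. Dead worms were stained with Sytox Orange and imaged with brightfield. Survival = fraction of worm area not fluorescent.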

Staphylococcus aureus [7] = experiment: as §1, with “50” for “0.78 to 25”; assay type: functional; conditions: MW2, 120 h; outline: as §2
Staphylococcus aureus [8] = experiment: as §1, with “100” for “0.78 to 25”; assay type: functional; conditions: MW2, 120 h; outline: as §2
Pseudomonas aeruginosa [9] = experiment: Antibacterial activity against Pseudomonas aeruginosa PA14 assessed as growth inhibition at 64 ug/ml after overnight incubation by broth microdilution method; assay type: functional, organism-based
Klebsiella pneumoniae [10] = experiment: Antibacterial activity against Klebsiella pneumoniae ATCC 77326 assessed as growth inhibition at 64 ug/ml after overnight incubation by broth microdilution method; assay type: functional, organism-based
Acinetobacter baumannii [11] = experiment: Antibacterial activity against Acinetobacter baumannii ATCC 17978 assessed as growth inhibition at 64 ug/ml after overnight incubation by broth microdilution method; assay type: functional, organism-based
Enterobacter sp. [12] = experiment: Antibacterial activity against Enterobacter sp. KCTC 2625 assessed as growth inhibition at 64 ug/ml after overnight incubation by broth microdilution method; assay type: functional, organism-based
Klebsiella pneumoniae [13] = experiment: Antibacterial activity against Klebsiella pneumoniae ATCC 77326 after overnight incubation by microplate checkerbroad assay in presence of PSPC; assay type: functional, organism-based
Outline: (§3)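 Microplate checkerboard: PSPC at final 1–64 µg/mL crossed with polymyxin B at final 0.063–64 µg/mL; minimum growth-inhibiting concentrations alone and in combination determined and used to calculate FIC index.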

Acinetobacter baumannii [14] = experiment: Antibacterial activity against Acinetobacter baumannii ATCC 17978 after overnight incubation by microplate checkerbroad assay in presence of PSPC; assay type: functional, organism-based
Outline: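 Checkerboard microplate growth inhibition. PSPC at final 1–64 µg/mL combined with polymyxin B at final 0.063–64 µg/mL. The lowest concentrations inhibiting growth alone and in combination were used to calculate the FIC index.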

Staphylococcus aureus [15] = experiment: Antibacterial activity against methicillin-resistant Staphylococcus aureus MW2 infected in young adult stage of Caenorhabditis elegans glp-4(bn2);sek-1 (km4) assessed as prolongation of survival after 5 days by Sytox Orange staining-based bright field microscopic analysis; assay type: functional; conditions: MW2, 120 h, read-out: MEC; outline: as §2
HEK293 [16] = experiment: Toxicity in HEK293 cells assessed as decrease in cell survival rate after 24 hrs by WST-1 assay; assay type: cell-based; conditions: human, hek293, 24 h
Outline: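 HEK-293 cells treated with serial dilutions over 1–64 µg/mL; rotenone as positive control; viability read spectrophotometrically from WST-1 conversion to formazan by viable cells.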

Klebsiella pneumoniae [17] = experiment: Ratio of MIC for Klebsiella pneumoniae ATCC 77326 in absence of 64 ug/ml efflux pump inhibitor PAbetaN to MIC for Klebsiella pneumoniae ATCC 77326 in presence of 64 ug/ml efflux pump inhibitor PAbetaN; assay type: functional
Pseudomonas aeruginosa [18] = experiment: Ratio of MIC for Pseudomonas aeruginosa PA14 in absence of 64 ug/ml efflux pump inhibitor PAbetaN to MIC for Pseudomonas aeruginosa PA14 in presence of 64 ug/ml efflux pump inhibitor PAbetaN; assay type: functional
HEK293 [19] = experiment: Toxicity in HEK293 cells assessed as mortality rate at 4 ug/ml after 24 hrs by WST-1 assay relative to control; assay type: cell-based; conditions: human, hek293, 24 h
Outline: (§4)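 HEK-293 cells treated with serial dilutions (1–64 µg/mL); rotenone as positive control. Viability read spectrophotometrically from conversion of WST-1 to formazan.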

Klebsiella pneumoniae [20] = experiment: Antibacterial activity against Klebsiella pneumoniae ATCC 77326 after overnight incubation by microplate checkerbroad assay in presence of polymyxin B; assay type: functional; outline: as §3
Pseudomonas aeruginosa [21] = experiment: Antibacterial activity against Pseudomonas aeruginosa PA14 after overnight incubation by broth microdilution method in presence of 64 ug/ml efflux pump inhibitor PAbetaN; assay type: functional
Staphylococcus aureus [22] = experiment: Ratio of MIC for methicillin-resistant Staphylococcus aureus MW2 to MEC for methicillin-resistant Staphylococcus aureus MW2 infected in young adult stage of Caenorhabditis elegans glp-4(bn2);sek-1 (km4); assay type: functional
Outline: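 The MW2 MIC was measured in Müller-Hinton broth. For the MEC, young adult glp-4(bn2);sek-1(km4) worms were co-inoculated with MW2 in 384-well plates with 2-fold dilutions (0.78–100 µg/mL), with DMSO at or below 1%. Dead worms were stained with Sytox Orange. Survival was taken as […] per well.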

[23] = Hemolytic activity in sheep erythrocytes at 0.063 to 64 ug/ml after 1 hr; assay type: ADME, cell-based, Ovis aries; conditions: erythrocyte
Outline: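 Sheep red blood cells exposed 1 hour to serial dilutions (0.063–64 µg/ml); Triton X-100 at 0.001–1% as positive control; hemolysis scored visually and confirmed by absorbance at 540 nm.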

Staphylococcus aureus [24] = experiment: Bactericidal activity against methicillin-resistant Staphylococcus aureus MW2 at 40 ug/ml measured for 4 hrs by time-kill assay; assay type: functional
Acinetobacter baumannii [25] = experiment: Antibacterial activity against Acinetobacter baumannii ATCC 17978 after overnight incubation by microplate checkerbroad assay in presence of polymyxin B; assay type: functional; outline: as §3
Enterobacter sp. [26] = experiment: Ratio of MIC for Enterobacter sp. KCTC 2625 in absence of 64 ug/ml efflux pump inhibitor PAbetaN to MIC for Enterobacter sp. KCTC 2625 in presence of 64 ug/ml efflux pump inhibitor PAbetaN; assay type: functional
Staphylococcus aureus [27] = experiment: Ratio of MBC to MIC for methicillin-resistant Staphylococcus aureus MW2; assay type: functional
Enterobacter sp. [28] = experiment: Antibacterial activity against Enterobacter sp. KCTC 2625 after overnight incubation by broth microdilution method in presence of 64 ug/ml efflux pump inhibitor PAbetaN; assay type: functional
Caenorhabditis elegans = experiment: Toxicity in Caenorhabditis elegans glp-4(bn2);sek-1 (km4) after 5 days by Sytox Orange staining-based bright field microscopic analysis; assay type: organism-based; conditions: in vivo, 120 h
Outline: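 Young adult C. elegans glp-4(bn2);sek-1(km4) co-inoculated in 384-well plates with MRSA strain MW2 and 2-fold serial dilutions (0.78–100 µg/mL), DMSO ≤1%; dead worms stained with Sytox Orange, survival from fluorescent worm area relative to total worm area.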

[29] = Toxicity in HEK293 cells assessed as cell survival rate at 64 ug/ml after 24 hrs by WST-1 assay relative to control; assay type: cell-based; conditions: human, read-out: Survival; outline: as §4
Acinetobacter baumannii [30] = experiment: Ratio of MIC for Acinetobacter baumannii ATCC 17978 in absence of 64 ug/ml efflux pump inhibitor PAbetaN to MIC for Acinetobacter baumannii ATCC 17978 in presence of 64 ug/ml efflux pump inhibitor PAbetaN; assay type: functional
Acinetobacter baumannii [31] = experiment: Antibacterial activity against Acinetobacter baumannii ATCC 17978 after overnight incubation by broth microdilution method in presence of 64 ug/ml efflux pump inhibitor PAbetaN; assay type: functional
[32] = Toxicity in HEK293 cells assessed as cell survival rate up to 2 ug/ml after 24 hrs by WST-1 assay relative to control; assay type: cell-based; conditions: human, read-out: Survival; outline: as §4
Klebsiella pneumoniae [33] = experiment: Antibacterial activity against Klebsiella pneumoniae ATCC 77326 after overnight incubation by broth microdilution method in presence of 64 ug/ml efflux pump inhibitor PAbetaN; assay type: functional
Staphylococcus aureus [34] = experiment: Bactericidal activity against methicillin-resistant Staphylococcus aureus MW2 after overnight incubation; assay type: functional

Compound: N#Cc1nccnc1[S+]([O-])c1ccccc1 (stereo not drawn)
- MIC (Klebsiella pneumoniae [1]): 64 µg/mL (≈ 279 µM)
- MIC (Enterobacter sp. [2]): > 64 µg/mL
- MIC (Acinetobacter baumannii [3]): 32 µg/mL (≈ 140 µM)
- MIC (Pseudomonas aeruginosa [4]): > 64 µg/mL
- MIC (Staphylococcus aureus [5]): 4 µg/mL (≈ 17.4 µM)
- MIC (Enterococcus faecium): 8 µg/mL (≈ 34.9 µM)

Compound: N#Cc1nccnc1Sc1ccccc1
- MIC (Klebsiella pneumoniae [1]): > 64 µg/mL
- MIC (Enterobacter sp. [2]): > 64 µg/mL
- MIC (Acinetobacter baumannii [3]): > 64 µg/mL
- MIC (Pseudomonas aeruginosa [4]): > 64 µg/mL
- MIC (Staphylococcus aureus [5]): > 64 µg/mL
- MIC (Enterococcus faecium): > 64 µg/mL

Compound: CN[C@H](CC(C)C)C(=O)N[C@H]1C(=O)N[C@@H](CC(N)=O)C(=O)N[C@H]2C(=O)N[C@H]3C(=O)N[C@H](C(=O)N[C@H](C(=O)O)c4cc(O)cc(O)c4-c4cc3ccc4O)[C@H](O)c3ccc(c(Cl)c3)Oc3cc2cc(c3O[C@@H]2O[C@H](CO)[C@@H](O)[C@H](O)[C@H]2O[C@H]2C[C@](C)(N)[C@H](O)[C@H](C)O2)Oc2ccc(cc2Cl)[C@H]1O [VANCOMYCIN]
- Survival (Staphylococcus aureus [6]): >90%
- survival at 50 µg/mL (Staphylococcus aureus [7]): > 97%
- survival at 100 µg/mL (Staphylococcus aureus [8]): > 97%
- MIC (Enterococcus faecium): 4 µg/mL (≈ 2.76 µM)

Compound: N=C(N)NCCC[C@H](NC(=O)[C@@H](N)Cc1ccccc1)C(=O)Nc1ccc2ccccc2c1 (H-Phe-Arg-βNA)
- growth inhibition (GI) (Pseudomonas aeruginosa [9]): inactive
- growth inhibition (GI) (Klebsiella pneumoniae [10]): inactive
- growth inhibition (GI) (Acinetobacter baumannii [11]): inactive
- growth inhibition (GI) (Enterobacter sp. [12]): inactive

Compound: POLYMYXIN B
- MIC (Klebsiella pneumoniae [13]): 2 µg/mL
- MIC (Klebsiella pneumoniae [1]): 16 µg/mL
- MIC (Enterobacter sp. [2]): 32 µg/mL
- MIC (Acinetobacter baumannii [14]): 0.125 µg/mL
- MIC (Acinetobacter baumannii [3]): 0.5 µg/mL
- MIC (Pseudomonas aeruginosa [4]): 2 µg/mL

Compound: N#Cc1nccnc1S(=O)(=O)c1ccccc1
- MIC (Klebsiella pneumoniae [1]): 64 µg/mL (≈ 261 µM)
- minimal effective concentration (Staphylococcus aureus [15]): ≤ 0.78 µg/mL
- Activity (HEK293 [16]): Dose-dependent effect
- Ratio (Klebsiella pneumoniae [17]): 8
- Ratio (Pseudomonas aeruginosa [18]): >4
- mortality (HEK293 [19]): 69%
- Survival (Staphylococcus aureus [6]): >90%
- fractional inhibitory concentration index (FICI) (Klebsiella pneumoniae [20]): 0.141
- MIC (Klebsiella pneumoniae [20]; Klebsiella pneumoniae, ATCC 77326): 1 µg/mL
- survival at 50 µg/mL (Staphylococcus aureus [7]): 46%
- survival at 100 µg/mL (Staphylococcus aureus [8]): 16%
- MIC (Pseudomonas aeruginosa [21]): 16 µg/mL
- Ratio (Staphylococcus aureus [22]): >=5
- Activity [23]: Non-toxic
- MIC (Enterobacter sp. [2]): > 64 µg/mL
- Activity (Staphylococcus aureus [24]): 100%
- fractional inhibitory concentration index (FICI) (Acinetobacter baumannii [25]): 0.375
- MIC (Acinetobacter baumannii [25]; Acinetobacter baumannii, ATCC 17978): 4 µg/mL
- Ratio (Enterobacter sp. [26]): >8
- Ratio (Staphylococcus aureus [27]): 4
- MIC (Enterobacter sp. [28]): 8 µg/mL
- Activity (Caenorhabditis elegans): Dose-dependent effect
- viability at 24 h, 64 ug/ml [29]: 8.5%
- Ratio (Acinetobacter baumannii [30]): 8
- MIC (Acinetobacter baumannii [3]): 32 µg/mL (≈ 130 µM)
- MIC (Acinetobacter baumannii [31]): 4 µg/mL
- viability at 24 h [32]: 90%
- MIC (Klebsiella pneumoniae [33]): 8 µg/mL
- MIC (Pseudomonas aeruginosa [4]): > 64 µg/mL
- MIC (Staphylococcus aureus [5]): 4 µg/mL (≈ 16.3 µM)
- MIC (Enterococcus faecium): 8 µg/mL (≈ 32.6 µM)
- MBC (Staphylococcus aureus [34]): 16 µg/mL (≈ 65.2 µM)
